The values that follow come from ChEMBL document CHEMBL1799956, “Convergent synthesis and biological evaluation of 2-amino-4-(3',4',5'-trimethoxyphenyl)-5-aryl thiazoles as microtubule targeting agents” (J Med Chem, 2011).

The term inhibition denotes the share of the control response that was lost under treatment. A low value points to a response near the control. By IC50 is commonly meant the concentration that gives 50% inhibition.

Assay [1] is filed under the species Bos taurus. Nature of the assay: Displacement of [3H]colchicine from bovine brain tubulin at 5 uM. An outline of the steps: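 [3H]colchicine binding inhibition with tubulin at 1 μM, [3H]colchicine at 5 μM and test compound at 5 μM.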
The subject of assay [2] is A549. Nature of the assay: Fold resistance, ratio of IC50 for human taxol-resistant A549-T12 cells to IC50 for human A549 cells. The format is functional.
Assay [3] has as its system CCRF-CEM. Kind of assay: Antiproliferative activity against human CEM cells assessed as growth inhibition after 72 hrs by MTT assay. Format: functional, cell-based.
The nature of assay [4]: Antiproliferative activity against human taxol-resistant A549-T12 cells assessed as growth inhibition after 72 hrs by MTT assay. Format: functional, cell-based. Particulars: A549, 72 h. In general terms: Tetrazolium dyes change colour on reduction, which living cells bring about.
Assay [5] can be described thus: Antiproliferative activity against human vinblastine-resistant CEM/VBL100 cells overexpressing P-gp assessed as growth inhibition after 72 hrs by MTT assay. The format is functional, cell-based. As to conditions: CEM/VBL100, 72 h.
In a further assay the test system is MCF7. Kind of assay: Antiproliferative activity against human MCF7 cells assessed as growth inhibition after 72 hrs by MTT assay. Format: functional, cell-based. Particulars: MCF7, 72 h.
A short description of assay [6]: Inhibition of bovine brain tubulin polymerization after 20 mins by turbidimetric analysis. Further details: species or system Bos taurus. A digest of the protocol: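 Purified tubulin at 10 μM was used for the assembly (polymerization) inhibition assay. IC50 is the concentration inhibiting assembly.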
Assay [7] deals with A549. Nature of the assay: Antiproliferative activity against human A549 cells assessed as growth inhibition after 72 hrs by MTT assay. Format: functional, cell-based. As to conditions: A549, 72 h.
A further assay deals with HT-29. Nature of the assay: Antiproliferative activity against human HT-29 cells assessed as growth inhibition after 72 hrs by MTT assay. The format is functional, cell-based. As to conditions: HT-29, 72 h.
A further assay concerns HeLa. Kind of assay: Antiproliferative activity against human HeLa cells assessed as growth inhibition after 72 hrs by MTT assay. Format: functional, cell-based.
Assay [8] deals with CCRF-CEM. Nature of the assay: Fold resistance, ratio of IC50 for human vinblastine-resistant CEM/VBL100 cells overexpressing P-gp to IC50 for human CEM cells. The format is functional. An outline of the steps:
(§1)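 Fold resistance taken as the ratio of IC50 in the resistant line to IC50 in the parental line, each IC50 from dose-response curves of at least three independent experiments.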

In another assay the test system is Jurkat. Kind of assay: Antiproliferative activity against human Jurkat cells assessed as growth inhibition after 72 hrs by MTT assay. The format is functional, cell-based.
The next assay relates to K562. Nature of the assay: Antiproliferative activity against human K562 cells assessed as growth inhibition after 72 hrs by MTT assay. Particulars: K562, 72 h. Format: functional, cell-based.
Another assay relates to HL-60. Kind of assay: Antiproliferative activity against human HL60 cells assessed as growth inhibition after 72 hrs by MTT assay. Format: functional, cell-based. As to conditions: HL-60, 72 h.
Assay [9] concerns LoVo. Kind of assay: Antiproliferative activity against human doxorubicin-resistant LoVo cells overexpressing P-gp assessed as growth inhibition after 72 hrs by MTT assay. The format is functional, cell-based.
In assay [10] the test system is LoVo. Nature of the assay: Antiproliferative activity against human LoVo cells assessed as growth inhibition after 72 hrs by MTT assay. The format is functional, cell-based.
The subject of assay [11] is LoVo. Kind of assay: Fold resistance, ratio of IC50 for human doxorubicin-resistant LoVo cells overexpressing P-gp to IC50 for human LoVo cells. Format: functional. An outline of the steps:
as §1

The species named for assay [12] is Bos taurus. Nature of the assay: Ratio of combretastatin A-4 IC50 to compound IC50 for bovine brain tubulin.

`COc1ccc(-c2sc(N)nc2-c2cc(OC)c(OC)c(OC)c2)cc1` came in with an inhibition in the assay filed under Bos taurus [1] of 79%. Also, the “Ratio IC50” value in the assay with A549 [2] came out at 0.6; with CCRF-CEM [8], 0.1; in the assay on LoVo [11] it was 0.25. Besides, the IC50 in the assay with CCRF-CEM [3] is 7.7 nM; in [4], 11.4 nM; in assay [5], 1.2 nM; in the assay on MCF7 it was 60.9 nM; in assay [6] it was 1100 nM; with A549 [7], 20.2 nM. For the same compound, the IC50 amounted to 11.7 nM in the assay on HT-29; 2.3 nM in the assay on HeLa; 2.1 nM in the assay on Jurkat; 5.1 nM with K562; 3.2 nM in the assay with HL-60; 0.8 nM with LoVo [9]. Moreover, the IC50 with LoVo [10] came out at 3.1 nM.

Take `COc1cccc2c1C(=O)c1c(O)c3c(c(O)c1C2=O)C[C@@](O)(C(=O)CO)C[C@@H]3O[C@H]1C[C@H](N)[C@H](O)[C@H](C)O1` [DOXORUBICIN]: the half-inhibitory concentration (IC50) in the assay with LoVo [10] is 120 nM. Besides, in the assay with LoVo [11], the “Ratio IC50” value turned out to be 109.6.

As to `COc1ccc(-c2sc(N)nc2-c2cc(OC)c(OC)c(OC)c2)cc1OC`, the IC50 with MCF7 was determined as 1170 nM; in the assay with A549 [7], 1800 nM; in the assay with HT-29, 432 nM; with HeLa, 249 nM; in the assay with Jurkat, 319 nM; with K562 it was 829 nM. Besides, the IC50 in the assay on HL-60 is 301 nM.

The compound `COc1cc(-c2nc(N)sc2-c2ccc3ccccc3c2)cc(OC)c1OC` had an inhibition in the assay filed under Bos taurus [1] of 94%. The IC50 in the assay with MCF7 turned out to be 51.2 nM; in assay [6], 740 nM; with A549 [7], 3.8 nM; in the assay with HT-29 it was 23.9 nM; in the assay on HeLa it was 1.6 nM; with Jurkat, 3.3 nM. The IC50 in the assay on K562 turned out to be 22.1 nM; in the assay with HL-60, 2.7 nM.

As for `COc1cc(-c2nc(N)sc2-c2cc3ccccc3s2)cc(OC)c1OC`, the inhibition in the assay listed under Bos taurus [1] worked out at 86%. Moreover, the IC50 in the assay with MCF7 is 47 nM; in assay [6] it was 2000 nM; in the assay with A549 [7] it was 16 nM; in the assay on HT-29, 19.1 nM; with HeLa, 2.8 nM; with Jurkat, 0.6 nM. In addition, the IC50 in the assay on K562 worked out at 19.6 nM; in the assay on HL-60 it was 0.9 nM.

`CC[C@]1(O)C[C@@H]2CN(CCc3c([nH]c4ccccc34)[C@@](C(=O)OC)(c3cc4c(cc3OC)N(C)[C@H]3[C@@](O)(C(=O)OC)[C@H](OC(C)=O)[C@]5(CC)C=CCN6CC[C@]43[C@@H]65)C2)C1` [VINBLASTINE]: the IC50 in the assay with CCRF-CEM [3] was found to be 4.1 nM; in assay [5], 230 nM. For the same compound, in the assay with CCRF-CEM [8], the “Ratio IC50” value was 56.1.

In the case of `COc1ccc(-c2sc(N)nc2-c2cc(OC)c(OC)c(OC)c2)cc1Cl`, the inhibition in the assay filed under Bos taurus [1] came out at 77%. Besides, the IC50 in the assay with MCF7 was 27.3 nM; in [6] it was 880 nM; with A549 [7], 37.7 nM; with HT-29, 12.8 nM; in the assay with HeLa it was 1.6 nM; with Jurkat it was 2.9 nM. Moreover, the results for the IC50 in the assay with K562 and in the assay with HL-60 were 36.1 nM and 2.8 nM, respectively.

In the assay listed under Bos taurus [1], `CCOc1ccc(-c2sc(N)nc2-c2cc(OC)c(OC)c(OC)c2)cc1Cl` displayed an inhibition of 87%. In addition, the “Ratio IC50” value worked out at 0.8 in the assay on A549 [2], 0.5 in the assay on CCRF-CEM [8] and 0.9 with LoVo [11]. Besides, the IC50 stood at 1.4 nM in the assay with CCRF-CEM [3]; 8.5 nM in assay [4]; 0.7 nM in assay [5]; 14.1 nM in the assay with MCF7; 890 nM in [6]; 11.2 nM in the assay on A549 [7]. Further, the half-inhibitory concentration (IC50) came out at 15.6 nM with HT-29; 0.91 nM with HeLa; 0.06 nM in the assay with Jurkat; 8.8 nM in the assay on K562; 0.27 nM in the assay with HL-60; 1.7 nM with LoVo [9]. In addition, the IC50 in the assay on LoVo [10] turned out to be 2 nM.

`COc1ccc(-c2sc(N)nc2-c2cc(OC)c(OC)c(OC)c2)cc1C` had an inhibition in the assay listed under Bos taurus [1] of 72%. The IC50 with MCF7 is 58.7 nM; in [6], 1100 nM; in the assay with A549 [7], 305 nM; with HT-29, 24 nM; in the assay with HeLa, 2.6 nM; in the assay on Jurkat, 21.5 nM. In addition, the figures for the IC50 in the assay with K562 and in the assay on HL-60 were 67.6 nM and 4 nM, respectively.

Regarding `COc1cccc(-c2sc(N)nc2-c2cc(OC)c(OC)c(OC)c2)c1`, the IC50 is 476 nM in the assay with MCF7; 2370 nM in the assay on A549 [7]; 239 nM with HT-29; 209 nM in the assay on HeLa; 48.4 nM with Jurkat; 728 nM with K562. Also, the IC50 with HL-60 is 118 nM.

Consider `COc1cc(-c2nc(N)sc2-c2cccc3ccccc23)cc(OC)c1OC`, for which the IC50 was greater than 10000 nM in the assay on MCF7; 6320 nM with A549 [7]; greater than 10000 nM with HT-29; 3860 nM with HeLa; 4690 nM in the assay on Jurkat; 9030 nM with K562. Further, the concentration for half-maximal inhibition (IC50) with HL-60 was determined as 8660 nM.

In the assay listed under Bos taurus [1], `COc1cc(-c2nc(N)sc2-c2ccc(C(F)(F)F)cc2)cc(OC)c1OC` showed an inhibition of 25%. Moreover, the 50% inhibitory concentration (IC50) in the assay on MCF7 was 0.4 nM; in assay [6], 4000 nM; in the assay on A549 [7] it was 357 nM; in the assay with HT-29, 221 nM; in the assay with HeLa it was 3.2 nM; in the assay on Jurkat, 8.5 nM. Moreover, the IC50 was found to be 7.6 nM with K562 and 5.1 nM in the assay on HL-60.

As to `CC(=O)O[C@H]1C(=O)[C@@]2(C)[C@H]([C@H](OC(=O)c3ccccc3)[C@]3(O)C[C@H](OC(=O)[C@H](O)[C@@H](NC(=O)c4ccccc4)c4ccccc4)C(C)=C1C3(C)C)[C@]1(OC(C)=O)CO[C@@H]1C[C@@H]2O` [PACLITAXEL], in the assay on A549 [2], the “Ratio IC50” value is on record as 10.4. Further, the results for the IC50 (in [4]; with A549 [7]) were 75.2 nM and 7.2 nM, respectively.

Consider `COc1cc(-c2nc(N)sc2-c2ccccc2)cc(OC)c1OC`, for which the IC50 with MCF7 was greater than 10000 nM; in the assay on A549 [7], 9600 nM; in the assay with HT-29 it was 7920 nM; with HeLa, 3090 nM; in the assay with Jurkat it was 3830 nM; in the assay on K562, 8500 nM. Also, the half-inhibitory concentration (IC50) in the assay on HL-60 amounted to 3640 nM.

In turn, `COc1cc(-c2nc(N)sc2-c2ccc(C)cc2)cc(OC)c1OC` displayed an inhibition in the assay listed under Bos taurus [1] of 88%. Also, the Ratio IC50 in the assay filed under Bos taurus [12] amounted to 3. Besides, the IC50 worked out at 280 nM in the assay on MCF7; 440 nM in assay [6]; 42.8 nM in the assay with A549 [7]; 12.4 nM in the assay with HT-29; 0.73 nM in the assay with HeLa; 3.9 nM with Jurkat. Also, the IC50 in the assay on K562 was 58.7 nM; in the assay on HL-60, 3.9 nM.

`COc1ccc(-c2sc(N)nc2-c2cc(OC)c(OC)c(OC)c2)cc1F`: the inhibition in the assay filed under Bos taurus [1] came out at 81%. The half-inhibitory concentration (IC50) with MCF7 came out at 18.6 nM; in [6] it was 1200 nM; in the assay with A549 [7], 3.1 nM; with HT-29, 5.7 nM; with HeLa, 2 nM; in the assay with Jurkat it was 7.3 nM. For the same compound, the IC50 with K562 was 6 nM; in the assay on HL-60 it was 6.1 nM.

For `CCc1ccc(-c2sc(N)nc2-c2cc(OC)c(OC)c(OC)c2)cc1`, the inhibition in the assay filed under Bos taurus [1] came out at 73%. In addition, the IC50 with MCF7 stood at 117 nM; in assay [6] it was 1100 nM; with A549 [7] it was 238 nM; in the assay with HT-29, 54.1 nM; in the assay on HeLa, 1 nM; with Jurkat, 4.1 nM. The IC50 in the assay with K562 is 49.7 nM; with HL-60, 1.1 nM.
